# PubChem BioAssay
# Calls of active or inactive are those of the source.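 How the source made its calls, unless noted: active means inhibition above 20% together with a positive visual image hit; inconclusive means visual image hit but inhibition not above 20%; inactive means no visual image hit.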
# What was measured:
# [1] = inhibitors of TNFa-induced NFkB p65 translocation, primary screen, imaging, HUVEC, MLSMR starter and 10KST1 sets (AID 438); details: HUVEC TNFa-induced p65 nuclear translocation; cell count: measured here: nuclei count (cytotoxicity indicator), at 2.08 µM; inhibition: at 2 µM, stronger effect = higher value, 0% TNFa-plus-vehicle, 100% no-TNFa wells;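 further: compound added about 3h40 before a 20 min TNFalpha stimulation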;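 on inhibition: signal is the nuclear over cytoplasmic p65 intensity ratio per well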
# [2] = inhibitors of mutant huntingtin aggregation, primary screen, imaging, exon1htt(103Q)mCFP cells, high-content imaging (AID 483;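 active means visual image review flags a hit and inhibition of aggregation exceeds 20%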;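 further: compound exposure lasted 3 days before fixation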;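 on nuclei count: percent of the per-plate median nuclei count of sample wells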); details: exon1htt(103Q)mCFP cell line, aggregate imaging, at 2 µM; inhibition of aggregation: stronger effect = higher value; nuclei count: measured here: cell count, toxicity
# [3] = inhibitors of E-selectin induction by TNFa, primary screen, imaging, HUVEC, immunofluorescence, MLSMR starter and 10KST1 sets (AID 487;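 active means visually confirmed hit in the image check and inhibition above 20%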;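 on inhibition: signal is fraction of cell area covered by stained E-selectin grains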;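 on nuclei count: 100% = median nuclei count of all wells on the same plate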); details: HUVEC TNFalpha-induced E-selectin immunofluorescence imaging, at 2 µM; inhibition: stronger effect = higher value; nuclei count: measured here: cell number, toxicity
# [4] = target: Voltage-gated potassium channel subunit beta-2 (Rattus norvegicus) (UniProt P62483); assay: KvBeta enzyme negative modulators, primary screen, biochemical, NADPH fluorescence (AID 622;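 active means fluorescence slope higher than the sample average by over 3 SD, cut at about -0.22 in these data, passing the limit was not always enough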;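 further: slope of raw intensity against log time taken from 70 to 1610 s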); details: recombinant KvBeta, 4-cyanobenzaldehyde reduction, at 10 µM, stronger effect = higher value
# Chain of Voltage-gated potassium channel subunit beta-2 (Rattus norvegicus) (P62483 whole entry, looked up): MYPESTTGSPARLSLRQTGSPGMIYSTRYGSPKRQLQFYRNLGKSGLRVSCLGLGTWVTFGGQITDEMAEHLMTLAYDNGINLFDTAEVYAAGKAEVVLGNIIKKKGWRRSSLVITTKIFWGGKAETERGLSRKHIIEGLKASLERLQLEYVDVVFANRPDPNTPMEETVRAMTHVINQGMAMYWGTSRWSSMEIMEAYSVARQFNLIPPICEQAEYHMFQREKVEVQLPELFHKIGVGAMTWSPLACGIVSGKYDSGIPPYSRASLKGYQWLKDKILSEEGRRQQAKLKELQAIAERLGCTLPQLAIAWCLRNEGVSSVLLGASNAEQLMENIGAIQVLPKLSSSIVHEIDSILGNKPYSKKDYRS
# [5] = target: Voltage-gated potassium channel subunit beta-2 (Rattus norvegicus) (UniProt P62483); assay: KvBeta positive modulators, primary screen, biochemical, NADPH fluorescence (AID 623;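 active means NADPH fluorescence slope more negative than the mean of all samples by about 3 SD, 99.7% confidence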;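 further: fluorescence intensity change per second fitted from 20 to 320 s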); details: Recombinant KvBeta, NADPH fluorescence decrease slope, 10 min; at 10 µM; stronger effect = lower value
# [6] = target: Alpha-2C adrenergic receptor (Homo sapiens) (UniProt P18825); assay: modulators of alpha2C/GIRK thallium flux, primary screen, cell-based, HEK293 alpha2C/GIRK1/2 (AID 624;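 active means fluorescence slope after compound addition differing from the mean of all screened samples at 99.7% confidence, in either direction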;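 further: slope of fluorescence ratio to pre-addition baseline per second over 15 to 24 s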); details: thallium flux BTC fluorescence, at 10 µM, actives lie on both sides
# Chain of Alpha-2C adrenergic receptor (Homo sapiens) (P18825 whole entry, looked up): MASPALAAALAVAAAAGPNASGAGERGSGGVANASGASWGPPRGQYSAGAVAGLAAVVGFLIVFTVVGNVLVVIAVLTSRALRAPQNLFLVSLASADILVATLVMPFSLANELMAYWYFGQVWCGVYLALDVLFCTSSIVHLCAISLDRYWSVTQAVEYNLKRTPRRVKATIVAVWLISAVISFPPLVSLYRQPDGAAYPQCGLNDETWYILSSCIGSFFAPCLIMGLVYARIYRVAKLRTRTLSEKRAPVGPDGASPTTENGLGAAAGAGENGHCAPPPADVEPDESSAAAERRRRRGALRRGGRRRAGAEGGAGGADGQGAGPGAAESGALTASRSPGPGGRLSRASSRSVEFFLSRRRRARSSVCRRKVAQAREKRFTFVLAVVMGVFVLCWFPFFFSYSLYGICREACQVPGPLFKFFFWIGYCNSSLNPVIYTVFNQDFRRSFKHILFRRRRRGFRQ
# [7] = inhibitors of larval lipid processing in zebrafish, primary screen, whole organism, PED6 fluorescence, gall bladder and intestine (AID 686;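 active means a full or partial loss of lipid-probe fluorescence in the fish gall bladder, intestine or both, judged by eye; inactive means no fluorescence loss, or compound toxic to the fish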;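 further: larvae 5 to 7 days old with five fish per well; signal comes from phospholipase A2 cleavage of quenched PED6 carried via bile; overnight exposure to compound and PED6 before scoring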); details: Zebrafish larvae PED6 lipid processing, fluorescence scoring; screened at 20 µM (by protocol)
# In short: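 Doses: 20 µM single dose. Test system: live zebrafish larvae aged 5-7 days, whole organism. Quantity: five larvae per well. Measured by: By-eye fluorescence microscopy. Reagent: ingested quenched lipid PED6 at 100 nM. Read-out: visual per-well fluorescence inhibition score. Times: overnight exposure of larvae to compound plus PED6.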
# [8] = inhibitors of Sendai virus-induced IRF3 signaling, primary screen, TLR/RLR signaling modifier project, cell-based, Sendai virus stimulus, luciferase, 10K MLSCN set (AID 602276;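 active means inhibition at or above 50% at 10 µM; inactive means inhibition below 50%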;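 further: firefly luciferase from ISG56 promoter only with Renilla not read in this screen; 0% = Sendai virus plus DMSO and 100% = medium plus DMSO without virus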); details: HEK293 RL24 IRF3 luciferase reporter, at 10 µM, stronger effect = higher value
# [9] = inhibitors of poly I:C-induced TLR3 signaling, primary screen, cell-based, poly I:C stimulus, luciferase, 10K MLSCN set (AID 602277;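 active means inhibition of the reporter signal at or above 50%; inactive means inhibition below 50%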); details: HEK293-TLR3 RL24 IRF3 luciferase reporter, at 10 µM, stronger effect = higher value
SMILES,cell count [1],inhibition [1],inhibition of aggregation [2],nuclei count [2],inhibition [3],nuclei count [3],fluorescence slope [4],NADPH fluorescence slope [5],slope [6],outcome [7],inhibition [8],inhibition [9]
CC1Oc2ccccc2N(Cc2ccccc2Cl)C1=O (stereo not given),630,15.4% (inactive),-11.1% (inactive),59.5%,-90.8% (inactive),106%,-0.475 (inactive),-5.9e-05 (inactive),0.00421 (inactive),inactive,-20.2% (inactive),-52.6% (inactive)
COC(=O)CSc1nnc(CSc2nc(C)cc(C)n2)n1Cc1ccco1,567,5.2% (inactive),-0.5% (inactive),99.8%,-50.8% (inactive),135%,-0.404 (inactive),-2.4e-05 (inactive),0.00459 (inactive),inactive,1.21% (inactive),3.66% (inactive)
Cc1cc(C)c(NC2=NCC(=O)N2C2CCCCC2)c(C)c1,638,-2.2% (inactive),5.3% (inactive),122%,-32.7% (inactive),114%,-0.389 (inactive),1.7e-05 (inactive),0.00607 (inactive),inactive,-0.88% (inactive),-0.177% (inactive)
Cc1ccc(OCC(O)Cn2c(NCCc3ccccc3)nc3c2c(=O)[nH]c(=O)n3C)cc1 (stereo not given),421,-1.8% (inactive),-12.3% (inactive),107%,-5.4% (inactive),113%,-0.444 (inactive),5.3e-06 (inactive),0.00534 (inactive),inactive,-0.0675% (inactive),1.64% (inactive)
CCn1c(SCC(=O)Nc2ccc3c(c2)OCO3)nnc1-c1cnccn1,542,-3.4% (inactive),1.7% (inactive),89.2%,-72.2% (inactive),118%,-0.437 (inactive),-5.6e-05 (inactive),0.00469 (inactive),inactive,15.5% (inactive),16.7% (inactive)
CSc1ncc(Cl)c(C(=O)Nc2ccc(S(=O)(=O)N3CCOCC3)cc2)n1,288,-0.8% (inactive),-8.6% (inactive),101%,2.7% (inactive),131%,-0.433 (inactive),-5.7e-05 (inactive),0.00479 (inactive),inactive,4.78% (inactive),0.446% (inactive)
CCn1nnnc1SCC(=O)N1c2ccccc2CCc2ccccc21,568,-4.6% (inactive),2% (inactive),96.3%,-32.7% (inactive),117%,-0.377 (inactive),-5.8e-05 (inactive),0.00737 (inactive),inactive,1.39% (inactive),1.68% (inactive)
CCOC(=O)c1c2n(c3ccc(O)cc13)CCCCC2,571,7.1% (inactive),-7.5% (inactive),107%,-113% (inactive),110%,-0.413 (inactive),-3.4e-05 (inactive),0.00489 (inactive),inactive,-6.81% (inactive),1.43% (inactive)
CC1=Nn2c(nnc2-c2ccccc2)SC1,303,-2.7% (inactive),-6.5% (inactive),121%,-19.2% (inactive),108%,-0.374 (inactive),-1.6e-05 (inactive),0.00576 (inactive),inactive,11.5% (inactive),-4.42% (inactive)
O=C(NCc1cccs1)c1cc2c(s1)CS(=O)(=O)C2,618,-3% (inactive),-17.1% (inactive),101%,-42.8% (inactive),113%,-0.32 (inactive),-4.2e-06 (inactive),0.00763 (inactive),inactive,23.3% (inactive),87% (active)
COc1ccc(S(=O)(=O)Nc2ccc(Cl)cn2)c(C)c1C,482,-29.6% (inactive),-3.5% (inactive),62%,-46.8% (inactive),98.5%,-0.387 (inactive),-4.6e-05 (inactive),0.00866 (inactive),inactive,11.2% (inactive),1.09% (inactive)
Cc1nc2cc(NC(=O)N3c4ccccc4CC3C)ccc2o1 (stereo not given),574,-2.2% (inactive),7.4% (inactive),56.2%,-10.4% (inactive),96.8%,-0.394 (inactive),-5.4e-05 (inactive),0.00476 (inactive),inactive,1.7% (inactive),-4% (inactive)
O=C(NC1CCS(=O)(=O)C1)OC1CCCCC1 (stereo not given),419,-1.2% (inactive),2% (inactive),111%,-91.7% (inactive),105%,-0.468 (inactive),-5.2e-05 (inactive),0.0056 (inactive),inactive,10.9% (inactive),3.54% (inactive)
COc1cc(-c2nc(-c3ccncc3)no2)cc(OC)c1OC,491,-1.1% (inactive),-1.8% (inactive),88.9%,58.4% (inactive),50.2%,-0.341 (inactive),-3.8e-05 (inactive),0.00475 (inactive),inactive,4.77% (inactive),-3.43% (inactive)
COc1ccc(CSCCN)cc1Cl,431,-3.8% (inactive),-22.4% (inactive),104%,27.2% (inactive),107%,-0.4 (inactive),-9.7e-05 (inactive),0.00556 (inactive),inactive,-7.54% (inactive),-8.95% (inactive)
CCOc1ccccc1C(=O)Nn1c(C2CCC2)nc2ccccc2c1=O,292,-14% (inactive),-21.7% (inactive),7.3%,-38.2% (inactive),98.8%,-0.467 (inactive),-5.5e-05 (inactive),0.00459 (inactive),inactive,20.9% (inactive),37.7% (inactive)
CCOC(=O)N1CCN(C(=O)CN(Cc2ccccc2)S(=O)(=O)c2ccc(OC)c(C)c2)CC1,320,-2.3% (inactive),1.8% (inactive),106%,-6.6% (inactive),70.5%,-0.38 (inactive),1e-05 (inactive),0.00442 (inactive),inactive,-4.93% (inactive),1.48% (inactive)
Cc1ccc(Nc2nc(N)nc(CN3CCN(Cc4ccc5c(c4)OCO5)CC3)n2)cc1,385,4.6% (inactive),54.3% (active),91.6%,-82.2% (inactive),102%,-0.367 (inactive),-4.6e-05 (inactive),0.00487 (inactive),inactive,1.9% (inactive),7.26% (inactive)
COc1ccc(OC)c(NC(=O)C23CCC(C)(C(=O)C2)C3(C)C)c1 (stereo not given),512,-4.8% (inactive),4.8% (inactive),98.5%,-103% (inactive),125%,-0.455 (inactive),-0.00015 (inactive),0.00548 (inactive),inactive,12.9% (inactive),26.7% (inactive)
CCCC(OC(=O)CN1C(=O)COc2ccccc21)C(=O)NC1CCCC1 (stereo not given),637,5.5% (inactive),1.5% (inactive),129%,-88% (inactive),106%,-0.434 (inactive),-1.6e-05 (inactive),0.00522 (inactive),inactive,20.6% (inactive),23.6% (inactive)
